≈ marks a conversion by molar mass, not a printed value.
Tests used:
Bacillus subtillis = test: In vitro antibacterial MIC determination; format: cell-based
Summary of the method: (§1)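 Bacteria grown on nutrient agar, subcultured to log phase in nutrient broth, then diluted in sterile saline to about 10^5–10^6 CFU mL−1. Test compounds diluted in acetone, DMSO or diethyl ether (ether preferred). Saturated disks placed on spread-plated inoculum and incubated at 37 °C for 24 h. MIC determined across different compound concentrations, with streptomycin as standard.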

Staphylococcus aureus = test: In vitro antibacterial MIC determination; format: cell-based
Summary of the method: as §1

Escherichia coli = test: In vitro antibacterial MIC determination; format: cell-based
Summary of the method: as §1

Pseudomonas aeruginosa = test: In vitro antibacterial MIC determination; format: cell-based
Summary of the method: as §1

RAW 264.7 cells [1] = test: Nitrite; format: cell-based, murine; details: RAW 264.7, 100 μM and 200 μM pre-treatment; Fig. 5
Summary of the method: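 RAW 264.7 cells (1 × 10^6) seeded in flasks and left to adhere overnight. Pretreated 1 h with test compound (100 or 200 μM), then 100 μM LPS for 24 h at 37 °C, 5% CO2. Supernatant mixed with an equal volume of Griess reagent (0.1% naphthylethylenediamine and 1% sulfanilamide, 1:1, in 5% phosphoric acid) for 10 min in the dark at room temperature; A540 read. Nitrite quantified from a NaNO2 standard curve (0.1–6.25 μM), expressed as μmol NO2−/mg protein. Triplicates.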

COX-2 = molecular target: T1, COX-2 (Ovis aries, UniProt P79208); test: Colorimetric COX; format: biochemical, ovine; details: read-out: % inhibition of COX, COX-2
T1 sequence (P79208 17-603): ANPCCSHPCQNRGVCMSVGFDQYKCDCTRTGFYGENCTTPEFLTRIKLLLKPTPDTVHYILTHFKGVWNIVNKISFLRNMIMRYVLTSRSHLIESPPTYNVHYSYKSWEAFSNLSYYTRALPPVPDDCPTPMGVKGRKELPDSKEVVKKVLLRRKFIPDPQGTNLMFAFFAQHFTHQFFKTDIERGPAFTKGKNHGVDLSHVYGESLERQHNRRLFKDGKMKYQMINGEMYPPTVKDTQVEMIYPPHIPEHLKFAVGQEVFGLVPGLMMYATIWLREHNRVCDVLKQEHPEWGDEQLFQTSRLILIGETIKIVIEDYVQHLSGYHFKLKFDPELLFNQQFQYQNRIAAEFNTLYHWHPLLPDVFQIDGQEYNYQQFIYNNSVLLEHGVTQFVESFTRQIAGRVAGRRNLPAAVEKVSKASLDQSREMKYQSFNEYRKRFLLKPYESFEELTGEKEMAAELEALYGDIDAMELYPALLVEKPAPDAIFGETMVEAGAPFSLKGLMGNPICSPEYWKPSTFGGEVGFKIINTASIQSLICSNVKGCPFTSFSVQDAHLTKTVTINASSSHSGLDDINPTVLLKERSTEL

RAW 264.7 cells [2] = test: MTT assay, LPS-induced inflammation in RAW 264.7; format: cell-based, murine; details: RAW 264.7, pre-treatment 100 μM and 200 μM, then LPS; Fig. 4
Summary of the method: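 Mouse RAW 264.7 macrophages kept in high-glucose DMEM with 10% heat-inactivated FBS and 1% penicillin–streptomycin at 37 °C, 5% CO2. Cells seeded at 5 × 10^5 cells per mL, pretreated 1 h with test compound (100 or 200 μM), then stimulated with […] for 24 h. Medium replaced; 0.5 mg mL−1 MTT for 3 h; formazan dissolved in DMSO; OD read at 540 nm. Percent inflammation derived by subtracting percent viability relative to control.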

COX-1 = molecular target: T2, COX-1 (Ovis aries, UniProt P05979); test: Colorimetric COX; format: biochemical, ovine; details: read-out: % inhibition of COX, COX-1
T2 sequence (P05979 25-600): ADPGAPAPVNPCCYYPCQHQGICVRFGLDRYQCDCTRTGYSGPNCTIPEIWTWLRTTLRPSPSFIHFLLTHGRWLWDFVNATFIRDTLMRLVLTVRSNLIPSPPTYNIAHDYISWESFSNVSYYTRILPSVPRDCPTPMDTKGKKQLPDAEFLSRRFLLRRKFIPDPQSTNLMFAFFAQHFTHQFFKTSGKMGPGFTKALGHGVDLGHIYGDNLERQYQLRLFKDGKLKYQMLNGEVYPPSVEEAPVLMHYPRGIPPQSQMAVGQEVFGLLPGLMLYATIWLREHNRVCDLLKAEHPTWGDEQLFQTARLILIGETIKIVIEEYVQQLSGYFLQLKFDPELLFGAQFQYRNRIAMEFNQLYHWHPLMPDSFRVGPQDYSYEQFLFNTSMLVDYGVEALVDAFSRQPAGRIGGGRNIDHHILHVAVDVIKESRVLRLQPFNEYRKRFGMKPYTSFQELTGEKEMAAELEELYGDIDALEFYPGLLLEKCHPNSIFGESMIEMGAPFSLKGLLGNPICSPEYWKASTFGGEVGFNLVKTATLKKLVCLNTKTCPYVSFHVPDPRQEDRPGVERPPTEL

Aspergillus flavus = test: In vitro antifungal MIC, poison plate technique; format: cell-based
[3] = tested on: carrageenan-induced paw edema; test: Carrageenan induced hind paw edema assay; format: in vivo; details: rat, 100 mg kg^−1 p.o., mean ± SEM
Summary of the method: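 Rats, six per group, acclimatized one week (25 ± 2 °C, 12 h light/dark, standard pellets, water ad libitum). […] Paw volume measured by plethysmometer displacement to the lateral malleolus at 1, 3 and 6 h. Mean ± SEM.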

Aspergillus niger = test: In vitro antifungal MIC, poison plate technique; format: cell-based
Rhizopus arrhizus = test: In vitro antifungal MIC, poison plate technique; format: cell-based
[4] = tested on: cotton pellet induced granuloma; test: Cotton pellets induced granuloma assay; format: in vivo; details: rat, 100 mg kg^−1 p.o. for 8 d, mean ± SEM
Summary of the method: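 Two sterile 10 mg cotton pellets implanted ventrally in rats, six per group. […] On day 9 rats were killed under excess ether. Pellets were freed of tissue and weighed wet, then dried at 55 °C for 6 h or to constant weight. Granuloma equals dry weight minus cotton weight. Mean ± SEM.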

SMILES	MIC (Bacillus subtillis)	MIC (Staphylococcus aureus)	MIC (Escherichia coli)	MIC (Pseudomonas aeruginosa)	inhibition of LPS-induced NO production (RAW 264.7 cells [1])	inhibition at 100 µM (COX-2)	inhibition at 200 µM (COX-2)	anti-inflammatory activity against LPS induced cell death / inflammation (MTT) (RAW 264.7 cells [2])	inhibition at 100 µM (COX-1)	inhibition at 200 µM (COX-1)	MIC (Aspergillus flavus)	Paw volume ([3]; 1 h after carrageenan)	Paw volume ([3]; 3 h after carrageenan)	Paw volume ([3]; 6 h after carrageenan)	MIC (Aspergillus niger)	MIC (Rhizopus arrhizus)	Weight, Dry (cotton pellet) [4]	Weight, Wet (cotton pellet) [4]
[H]/N=C(/N)N[C@H]1[C@H](O)[C@@H](O)[C@H](O[C@@H]2O[C@@H](C)[C@](O)(C=O)[C@H]2O[C@@H]2O[C@@H](CO)[C@H](O)[C@@H](O)[C@@H]2NC)[C@@H](N/C(N)=N\[H])[C@@H]1O [Streptomycin, reference compound]	25.4 ± 0.48 µg/mL (≈ 43.7 µM)	18.6 ± 1.07 µg/mL (≈ 32.1 µM)	26.4 ± 1.12 µg/mL (≈ 45.4 µM)	28.2 ± 0.8 µg/mL (≈ 48.5 µM)	–	–	–	–	–	–	–	–	–	–	–	–	–	–
O=[N+]([O-])c1cc(S(=O)(=O)NC[C@@H](O)[C@@H]2CCc3cc(F)ccc3O2)ccc1Cl [Compound 8d, 4-Chloro-N-((R)-2-((S)-6-Fluorochroman-2-yl)-2-hydroxyethyl)-3-nitrobenzenesulfonamide]	18.3 ± 0.21 µg/mL (≈ 42.5 µM)	17.4 ± 0.4 µg/mL (≈ 40.5 µM)	24.2 ± 0.72 µg/mL (≈ 56.1 µM)	27.4 ± 0.65 µg/mL (≈ 63.6 µM)	strong inhibition	39.3 ± 0.77%	63.88 ± 0.46%	strong anti-inflammatory activity	53.88 ± 0.3%	69.64 ± 0.18%	17 ± 0.7 µg/mL (≈ 39.6 µM)	0.78 ± 0.88 mL	1.08 ± 0.40 mL	1.50 ± 0.64 mL	15.3 ± 0.15 µg/mL (≈ 35.5 µM)	18.6 ± 0.65 µg/mL (≈ 43.3 µM)	–	–
O=S(=O)(NC[C@@H](O)[C@@H]1CCc2cc(F)ccc2O1)c1cccc(C(F)(F)F)c1 [Compound 8e, N-((R)-2-((S)-6-Fluorochroman-2-yl)-2-hydroxyethyl)-3-(trifluoromethyl)benzenesulfonamide]	19.7 ± 0.36 µg/mL (≈ 46.9 µM)	20.4 ± 0.62 µg/mL (≈ 48.7 µM)	26.3 ± 0.28 µg/mL (≈ 62.6 µM)	26.7 ± 0.88 µg/mL (≈ 63.7 µM)	strong inhibition	35.55 ± 0.22%	57.72 ± 0.36%	strong anti-inflammatory activity	48.4 ± 0.84%	71.55 ± 0.15%	14.1 ± 0.55 µg/mL (≈ 33.6 µM)	0.68 ± 0.96 mL	0.74 ± 0.29 mL	1.19 ± 0.65 mL	11.7 ± 0.35 µg/mL (≈ 27.9 µM)	16.6 ± 0.52 µg/mL (≈ 39.7 µM)	76.45 ± 1.95 mg	152.40 ± 1.57 mg
CCOC(=O)NC[C@@H](O)[C@@H]1CCc2cc(F)ccc2O1 [Compound 9d, Ethyl((R)-2-((S)-6-fluorochroman-2-yl)-2-hydroxyethyl)carbamate]	27.7 ± 0.44 µg/mL (≈ 97.6 µM)	18.1 ± 0.8 µg/mL (≈ 63.8 µM)	27.2 ± 0.92 µg/mL (≈ 96.1 µM)	31.7 ± 0.88 µg/mL (≈ 112 µM)	–	29.7 ± 0.75%	38.59 ± 0.29%	–	41.4 ± 0.62%	52.16 ± 0.3%	25.2 ± 0.66 µg/mL (≈ 89 µM)	–	–	–	28.46 ± 0.14 µg/mL (≈ 100 µM)	31.3 ± 0.45 µg/mL (≈ 110 µM)	–	–
O=S(=O)(NC[C@@H](O)[C@@H]1CCc2cc(F)ccc2O1)c1cccs1 [Compound 8c, N-((R)-2-((S)-6-Fluorochroman-2-yl)-2-hydroxyethyl)thiophene-2-sulfonamide]	21.6 ± 0.44 µg/mL (≈ 60.4 µM)	19.7 ± 0.62 µg/mL (≈ 55 µM)	17.1 ± 0.47 µg/mL (≈ 47.9 µM)	22.2 ± 0.63 µg/mL (≈ 62.1 µM)	strong inhibition	40.4 ± 0.1%	61.2 ± 0.72%	strong anti-inflammatory activity	51.1 ± 0.62%	70.07 ± 0.7%	16.7 ± 0.7 µg/mL (≈ 46.8 µM)	0.60 ± 0.64 mL	0.88 ± 0.31 mL	1.11 ± 0.13 mL	18.1 ± 0.46 µg/mL (≈ 50.6 µM)	22.2 ± 0.83 µg/mL (≈ 62.2 µM)	91.30 ± 1.72 mg	148.62 ± 1.85 mg
O=C(NC[C@@H](O)[C@@H]1CCc2cc(F)ccc2O1)OCC(Cl)(Cl)Cl [Compound 9b, 2,2,2-Trichloroethyl ((R)-2-((S)-6-fluorochroman-2-yl)-2-hydroxyethyl)carbamate]	26 ± 0.42 µg/mL (≈ 67.2 µM)	20.32 ± 0.06 µg/mL (≈ 52.6 µM)	21.1 ± 0.45 µg/mL (≈ 54.7 µM)	30.36 ± 0.22 µg/mL (≈ 78.5 µM)	–	37.7 ± 0.35%	63.6 ± 0.32%	–	43.1 ± 0.8%	69.02 ± 0.5%	23.8 ± 0.67 µg/mL (≈ 61.6 µM)	0.76 ± 0.48 mL	0.88 ± 0.16 mL	1.50 ± 0.25 mL	24.7 ± 0.7 µg/mL (≈ 63.9 µM)	19.2 ± 0.48 µg/mL (≈ 49.8 µM)	–	–
Cc1ccc(-c2cc(C(F)(F)F)nn2-c2ccc(S(N)(=O)=O)cc2)cc1 [Celecoxib, reference compound]	–	–	–	–	–	–	–	–	–	–	–	0.80 ± 0.50 mL	0.98 ± 0.92 mL	1.58 ± 0.22 mL	–	–	78.80 ± 3.24 mg	150.14 ± 3.46 mg
O=S(=O)(NC[C@@H](O)[C@@H]1CCc2cc(F)ccc2O1)c1ccc(F)cc1 [Compound 8a, N-((R)-2-((S)-6-Fluorochroman-2-yl)-2-hydroxyethyl)-4-fluorobenzenesulfonamide]	31.6 ± 1.03 µg/mL (≈ 85.5 µM)	21.9 ± 0.33 µg/mL (≈ 59.2 µM)	30.1 ± 0.72 µg/mL (≈ 81.6 µM)	31.9 ± 1.04 µg/mL (≈ 86.3 µM)	–	23.5 ± 0.55%	38.64 ± 0.33%	–	37.3 ± 0.32%	45.5 ± 0.77%	23.1 ± 0.25 µg/mL (≈ 62.4 µM)	–	–	–	22.3 ± 0.27 µg/mL (≈ 60.4 µM)	22.8 ± 0.54 µg/mL (≈ 61.7 µM)	–	–
CC(C)COC(=O)NC[C@@H](O)[C@@H]1CCc2cc(F)ccc2O1 [Compound 9c, Isobutyl ((R)-2-((S)-6-fluorochroman-2-yl)-2-hydroxyethyl)carbamate]	26.1 ± 0.3 µg/mL (≈ 83.8 µM)	19 ± 1.08 µg/mL (≈ 61.2 µM)	22.7 ± 0.26 µg/mL (≈ 73 µM)	28.8 ± 0.6 µg/mL (≈ 92.5 µM)	–	24.3 ± 0.2%	41.66 ± 0.23%	–	39.6 ± 0.08%	51.64 ± 0.32%	19.8 ± 0.37 µg/mL (≈ 63.6 µM)	–	–	–	19.3 ± 0.47 µg/mL (≈ 62.1 µM)	25.6 ± 0.48 µg/mL (≈ 82.1 µM)	–	–
COC(=O)NC[C@@H](O)[C@@H]1CCc2cc(F)ccc2O1 [Compound 9a, Methyl ((R)-2-((S)-6-fluorochroman-2-yl)-2-hydroxyethyl)carbamate]	20.5 ± 0.76 µg/mL (≈ 76.1 µM)	16.6 ± 0.35 µg/mL (≈ 61.5 µM)	21.7 ± 1.06 µg/mL (≈ 80.6 µM)	19.5 ± 1.25 µg/mL (≈ 72.3 µM)	strong inhibition	18.1 ± 0.88%	52.42 ± 0.21%	strong anti-inflammatory activity	50.66 ± 0.33%	75.33 ± 0.14%	12.7 ± 0.8 µg/mL (≈ 47 µM)	0.72 ± 0.72 mL	1.06 ± 0.52 mL	1.56 ± 0.33 mL	11.2 ± 1.08 µg/mL (≈ 41.6 µM)	14.2 ± 0.69 µg/mL (≈ 52.7 µM)	–	–

Reference: paper PMC8694313 (RSC Advances, 2021)
